PMC2885539 (Archives of biochemistry and biophysics, 2010)
“Also recorded” adds a separate entry of the source.

What was measured:
[1] = ref [17], [18]; cited from earlier work
[2] = cited from earlier work
[3] = intra-articular injection, ref [47]; cited from earlier work
[4] = vs native BSA, ref [21]–[23]; cited from earlier work
[5] = Equilibrium uptake / competitive binding in adult bovine cartilage; details: labeled vs unlabeled Pf-pep
[6] = Solute properties; assay type: physicochemical; details: known charge of the trivalent peptide
[7] = Calculated diffusion times and temperature effect
[8] = Net charge estimated by fitting Donnan equilibrium theory to uptake data; assay type: physicochemical, bovine; details: average of individual explants, mean ± SD, n = 68
Outline: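 Bovine cartilage disks (3-mm, L1/L2) equilibrated 48 h at 4°C in PBS with 0.1% BSA, 0.01% NaN₃ and protease inhibitors containing ¹²⁵I-labelled peptide. Disk and bath counted by gamma counter. Uptake ratio: tissue concentration per water weight over bath concentration. sGAG measured by DMMB after proteinase-K digestion. Z is the exponent of a power-law relating peptide uptake to Na⁺ partitioning calculated from each specimen's GAG density.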

Molecule: insulin-like growth factor-1 [IGF-1]
- binding to IGFBPs in cartilage ECM [1]: binds to specific IGF binding proteins (IGFBPs)

Molecule: OC[C@H]1OC(O)[C@H](O)[C@@H](O)[C@@H]1O (stereo partly drawn) [glucose]
- variation of diffusivity with tissue depth ([2]; ref [42]): did not vary significantly with tissue depth

Molecule: O=C(O)Cc1ccccc1Nc1c(Cl)cccc1Cl [diclofenac]
- clearance time from synovial fluid [3]: 1 to 5 h

Molecule: cationized bovine serum albumin (BSA): cationized bovine serum albumin
- uptake and retention in murine cartilage [4]: increased uptake and prolonged retention via binding within murine cartilage compared to native BSA

Molecule: CN(C)c1ccc2c(-c3ccccc3C(=O)[O-])c3ccc(N(C)C)cc3[o+]c2c1 [tetramethylrhodamine]
- effect of static compression on diffusivity ([2]; TMR, ref [49], [50]): reduced the diffusivities

Molecule: Arg-Tyr-Lys-Arg-Thr [Pf-pep]
- binding to sites within cartilage [5]: negligible binding; also recorded: little or no binding of Pf-pep to sites within the tissue; also recorded: did not show measurable binding to the negatively charged GAG chains in cartilage
- known net charge [6]: +3
- characteristic time lag L^2/6D ([7]; L = 1 mm, D ~1×10^−6 cm^2/s): ~ 27 min
- factor of increase of diffusion coefficient at 37°C ([7]; Stokes-Einstein relation, from room temperature to 37°C): ~ 1.4
- diffusion time constant δ^2/(π^2D) ([7]; δ = 400 μm, D ~1×10^−6 cm^2/s): ~ 2.7 min
- average net charge Z [8]: +3.07 ± 0.74

Molecule: O=C(O)c1ccccc1O [salicylate]
- clearance time from synovial fluid [3]: 1 to 5 h
